# Experimental data reported in ChEMBL document CHEMBL3758073, “Synthesis and Biochemical Evaluation of 3-Phenoxy-1,4-diarylazetidin-2-ones as Tubulin-Targeting Antitumor Agents” (J Med Chem, 2016).
# Active and inactive are the calls of the source. The calls are words filed in the database; no cut-off is given here.
# Key:
# MCF7 [1] = test: Cytotoxicity against human MCF7 cells assessed as induction of cell death at 10 uM after 72 hrs by LDH assay; type: cell-based; details: mcf7, 72 h
# How it was run: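 Cell death in MCF-7 measured by LDH release. Seeding and dosing as for the MTT assay; after 72 h, lysis solution added to blank wells for 1 h to give 100% death. Supernatant mixed with substrate (INT to formazan) for 30 min at rt in the dark, then stopped and read at 490 nm. Percentage cell death reported at 10 μM; assays in triplicate.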
# MCF7 [2] = test: Antiproliferative activity against human MCF7 cells assessed as cell viability pre-incubated for 24 hrs with CO2 followed by compound addition after 72 hrs by MTT assay; type: functional, cell-based
# How it was run: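 MCF-7 grown in Eagle's MEM with 10% FBS, 2 mM L-glutamine, penicillin/streptomycin and 1% non-essential amino acids. Cells seeded at 2.5 x 10⁴ cells/mL, 24 h at 37 °C, then dosed from ethanol stocks over 1 nM–100 µM (vehicle 1% v/v ethanol) for 72 h. MTT at 1 mg/mL final, 2 h in the dark, DMSO solubilisation. Viability set against untreated controls; IC50 is the mean of three experiments in triplicate.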
# Tubulin (Sus scrofa) = Tubulin (Sus scrofa) (UniProt P02554+P02550); test: Inhibition of porcine tubulin polymerization assessed as inhibition of tubulin assembly Vmax rate at 10 uM by spectrophotometric analysis; type: protein assay
# How it was run: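 Tubulin polymerisation kit (>97% pure porcine tubulin, OD-based). Tubulin plus GTP at 37 °C with test agent at 10 μM final; 1% v/v ethanol as vehicle. A340 read every 30 s for 60 min at 37 °C. Fold change in Vmax calculated relative to vehicle; mean of three separate experiments.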
# MCF7 [3] = test: Binding affinity to beta-Tubulin in human MCF7 cells assessed as inhibition of protein-EBI adduct formation at Cys239 and Cys354 at 10 uM pre-incubated for 2 hrs followed by EBI addition after 1.5 hrs by Western blot analysis; type: cell-based
# How it was run: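 MCF-7 seeded at 5×10^4 cells/well and incubated overnight. Treated 2 h with test agent at 10 μM or with vehicle (0.1% v/v ethanol), then with N,N'-ethylene-bis(iodoacetamide) for a further 1.5 h. Cells washed in ice-cold PBS and lysed in Laemmli buffer. SDS-PAGE, PVDF transfer and β-tubulin immunoblot to detect the faster-migrating β-tubulin–EBI adduct. Three independent experiments.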
# Sequence of Tubulin (Sus scrofa) (P02550 whole entry, looked up): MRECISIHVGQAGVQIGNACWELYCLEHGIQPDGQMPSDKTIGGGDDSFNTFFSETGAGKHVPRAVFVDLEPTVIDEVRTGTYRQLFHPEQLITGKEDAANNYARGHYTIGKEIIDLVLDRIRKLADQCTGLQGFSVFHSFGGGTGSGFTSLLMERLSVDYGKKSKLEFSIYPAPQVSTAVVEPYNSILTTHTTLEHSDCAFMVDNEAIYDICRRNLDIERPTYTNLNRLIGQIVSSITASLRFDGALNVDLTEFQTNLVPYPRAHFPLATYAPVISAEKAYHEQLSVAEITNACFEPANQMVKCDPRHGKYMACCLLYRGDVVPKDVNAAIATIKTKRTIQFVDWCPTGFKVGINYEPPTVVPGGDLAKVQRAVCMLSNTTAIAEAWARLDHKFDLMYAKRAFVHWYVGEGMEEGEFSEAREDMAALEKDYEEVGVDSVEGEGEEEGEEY
# Sequence of Tubulin (Sus scrofa) (P02554 whole entry, looked up): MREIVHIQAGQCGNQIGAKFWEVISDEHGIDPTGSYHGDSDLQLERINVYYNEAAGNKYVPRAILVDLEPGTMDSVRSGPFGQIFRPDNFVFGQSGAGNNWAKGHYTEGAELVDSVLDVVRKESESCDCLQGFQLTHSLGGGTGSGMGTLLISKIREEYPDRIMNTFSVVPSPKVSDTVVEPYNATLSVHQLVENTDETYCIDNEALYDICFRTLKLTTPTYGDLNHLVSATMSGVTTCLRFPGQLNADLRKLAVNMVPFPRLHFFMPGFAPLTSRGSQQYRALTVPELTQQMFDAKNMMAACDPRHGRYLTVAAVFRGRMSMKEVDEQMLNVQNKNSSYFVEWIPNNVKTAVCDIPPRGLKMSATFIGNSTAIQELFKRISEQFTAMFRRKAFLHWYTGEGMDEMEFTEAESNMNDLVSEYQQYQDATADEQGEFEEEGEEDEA
Structure (SMILES),Activity (MCF7 [1]),IC50 (MCF7 [2]),fold change (FC) (Tubulin (Sus scrofa)),Activity (MCF7 [3])
COc1cc(N2C(=O)[C@@H](Oc3ccccc3)[C@H]2c2ccc3c(c2)OCO3)cc(OC)c1OC (relative stereo),8.3%,48 µM,,
COc1cc(N2C(=O)[C@@H](Oc3ccccc3)[C@H]2c2ccc(N=[N+]=[N-])cc2)cc(OC)c1OC (relative stereo),5.8%,23 µM,,
CCOC(=O)/C=C/c1ccc([C@@H]2[C@H](Oc3ccccc3)C(=O)N2c2cc(OC)c(OC)c(OC)c2)cc1 (relative stereo),,87 µM,,
COc1ccc([C@@H]2[C@H](Oc3ccccc3)C(=S)N2c2cc(OC)c(OC)c(OC)c2)cc1O (relative stereo),4.8%,7.5 µM,,
COc1cc(N2C(=O)[C@@H](Oc3ccccc3)[C@H]2c2ccc(SC)cc2)cc(OC)c1OC (relative stereo),8.1%,7.7 µM,,
COc1ccc([C@@H]2[C@@H](Oc3ccccc3)C(=O)N2c2cc(OC)c(OC)c(OC)c2)cc1[N+](=O)[O-] (relative stereo),5.2%,4.1 µM,,
COc1cc(N2C(=O)[C@@H](Oc3ccccc3)[C@H]2c2ccc(N)cc2)cc(OC)c1OC (relative stereo),14.7%,160 µM,,
COc1ccc([C@@H]2[C@H](Oc3ccccc3)C(=O)N2c2cc(OC)c(OC)c(OC)c2)cc1NC(=O)CCCc1ccc(N(CCCl)CCCl)cc1 (relative stereo),3.2%,145 µM,,
COc1cc(N2C(=O)[C@@H](Oc3ccccc3)[C@H]2c2ccc(O)cc2)cc(OC)c1OC (relative stereo),0.1%,48 µM,,
COc1ccc([C@@H]2[C@@H](Oc3ccccc3)C(=O)N2c2cc(OC)c(OC)c(OC)c2)cc1 (relative stereo),7.3%,6.9 µM,,
O=C(O)CCCc1ccc(N(CCCl)CCCl)cc1 [CHLORAMBUCIL],8%,97 µM,,
COc1ccc([C@@H]2[C@H](Oc3ccccc3)C(=O)N2c2cc(OC)c(OC)c(OC)c2)cc1N,7.7%,12.2 µM,,
COc1cc(N2C(=O)[C@@H](Oc3ccccc3)[C@H]2c2cccc3ccccc23)cc(OC)c1OC (relative stereo),4.6%,53 µM,,
COc1cc(N2C(=O)[C@@H](Oc3ccccc3)[C@H]2c2cccc(N)c2)cc(OC)c1OC (relative stereo),48%,17 µM,,
COc1cc(N2C(=O)[C@H](Oc3ccccc3)[C@H]2c2ccc(C#N)cc2)cc(OC)c1OC (relative stereo),2.1%,168 µM,0,
COc1cc([C@@H]2[C@H](Oc3ccccc3)C(=O)N2c2cc(OC)c(OC)c(OC)c2)cc(OC)c1OC (relative stereo),0%,29 µM,,
COc1cc(N2C(=O)[C@@H](Oc3ccccc3)[C@H]2c2ccc(N(C)C)cc2)cc(OC)c1OC (relative stereo),5.9%,31 µM,0,
COc1cc(N2C(=O)[C@@H](Oc3ccccc3)[C@H]2c2ccc(C#N)cc2)cc(OC)c1OC (relative stereo),4.8%,31.6 µM,,
COc1ccc([C@@H]2[C@H](Oc3ccccc3)C(=O)N2c2cc(OC)c(OC)c(OC)c2)cc1OC (relative stereo),11.2%,26 µM,,
COc1cc(N2C(=O)[C@@H](Oc3ccccc3)[C@H]2c2ccc(S(C)(=O)=O)cc2)cc(OC)c1OC (relative stereo),10.2%,62 µM,,
COc1cc([C@@H]2[C@H](Oc3ccccc3)C(=O)N2c2cc(OC)c(OC)c(OC)c2)ccc1O (relative stereo),5.1%,32 µM,,
COc1cc(N2C(=O)[C@@H](Oc3ccccc3)[C@H]2c2ccc([N+](=O)[O-])cc2)cc(OC)c1OC (relative stereo),27%,63 µM,,
COc1cc(N2C(=O)[C@@H](Oc3ccccc3)[C@H]2c2cccc(O)c2)cc(OC)c1OC (relative stereo),22%,54 µM,,
COc1cc(N2C(=O)[C@@H](Oc3ccccc3)[C@H]2c2ccc(O)c(O)c2)cc(OC)c1OC (relative stereo),6%,4.5 µM,,
COc1ccc([C@@H]2[C@H](Oc3cc(OC)c(OC)c(OC)c3)C(=O)N2c2cc(OC)c(OC)c(OC)c2)cc1O (relative stereo),10.9%,33 µM,,

Structure (SMILES),Activity (MCF7 [1]),IC50 (MCF7 [2]),fold change (FC) (Tubulin (Sus scrofa)),Activity (MCF7 [3])
COc1cc(N2C(=O)[C@@H](Oc3ccccc3)[C@H]2c2cc(O)c(OC)c([N+](=O)[O-])c2)cc(OC)c1OC (relative stereo),12.1%,69 µM,,
COc1ccc([C@@H]2[C@H](Oc3ccccc3)C(=O)N2c2cc(OC)c(OC)c(OC)c2)cc1NC(=O)C(C)N (relative stereo),,9.2 µM,,
COc1ccc([C@@H]2[C@H](Oc3ccccc3)C(=O)N2c2cc(OC)c(OC)c(OC)c2)cc1[N+](=O)[O-] (relative stereo),5.3%,69 µM,,
COc1ccc([C@@H]2[C@H](Oc3ccccc3)C(=O)N2c2cc(OC)c(OC)c(OC)c2)c(N)c1O (relative stereo),52%,19 µM,,
COc1cc([N+](=O)[O-])c([C@@H]2[C@H](Oc3ccccc3)C(=O)N2c2cc(OC)c(OC)c(OC)c2)cc1O (relative stereo),9.9%,59 µM,,
COc1ccc(N2C(=O)[C@@H](Oc3ccccc3)[C@H]2c2ccc(OC)c(O)c2)cc1 (relative stereo),10.4%,49 µM,,
COc1ccc([C@@H]2[C@H](Oc3ccccc3)CN2c2cc(OC)c(OC)c(OC)c2)cc1O,19.8%,3.3 µM,,
COc1ccc([C@@H]2[C@H](Oc3ccccc3)C(=O)N2c2cc(OC)c(OC)c(OC)c2)cc1OC(=O)CCCc1ccc(N(CCCl)CCCl)cc1 (relative stereo),8%,0.41 µM,,
COc1cc2c(c(OC)c1OC)-c1ccc(OC)c(=O)cc1[C@@H](NC(C)=O)CC2,,,,Active
COc1ccc([C@@H]2[C@H](Oc3ccccc3)C(=O)N2c2cc(OC)c(OC)c(OC)c2)cc1NC(=O)CN (relative stereo),,6.5 µM,,
COc1cc(N)c([C@@H]2[C@H](Oc3ccccc3)C(=O)N2c2cc(OC)c(OC)c(OC)c2)cc1O (relative stereo),70%,20 µM,,
COc1ccc([C@@H]2[C@H](Oc3ccccc3)C(=O)N2c2cc(OC)c(OC)c(OC)c2)cc1F (relative stereo),70%,6.3 µM,,
COc1ccc([C@@H]2[C@@H](Oc3ccccc3)C(=O)N2c2cc(OC)c(OC)c(OC)c2)cc1OP(=O)(O)O (relative stereo),,23 µM,,
COc1cc(N2C(=O)[C@@H](Oc3ccccc3)[C@H]2c2ccc3ccccc3c2)cc(OC)c1OC (relative stereo),10.7%,282 µM,,
COc1ccc([C@@H]2[C@H](Oc3ccccc3)C(=O)N2c2cc(OC)c(OC)c(OC)c2)cc1Br (relative stereo),6.4%,5.1 µM,,
COc1ccc([C@@H]2[C@H](Oc3ccccc3)C(=O)N2c2cc(OC)c(OC)c(OC)c2)cc1OP(=O)(O)O (relative stereo),,42 µM,,
COc1cccc([C@@H]2[C@H](Oc3ccccc3)C(=O)N2c2cc(OC)c(OC)c(OC)c2)c1 (relative stereo),22%,171 µM,,
COc1cc(N2C(=O)[C@@H](Oc3ccccc3)[C@H]2c2ccc(Br)cc2)cc(OC)c1OC (relative stereo),,48 µM,,
COc1ccc([C@@H]2[C@@H](Oc3ccccc3)C(=O)N2c2cc(OC)c(OC)c(OC)c2)cc1NC(=O)C(C)N (relative stereo),,0.23 µM,,
COc1cc(N2C(=O)[C@@H](Oc3ccccc3)[C@H]2c2cc(N)c(OC)c(O)c2)cc(OC)c1OC (relative stereo),14%,8.8 µM,,
COc1ccc([C@@H]2[C@H](Oc3ccccc3)C(=O)N2c2cc(OC)c(OC)c(OC)c2)cc1 (relative stereo),6.5%,35 µM,,
COc1cc(N2C(=O)[C@@H](Oc3ccccc3)[C@H]2c2cccc([N+](=O)[O-])c2)cc(OC)c1OC (relative stereo),16.7%,30 µM,,
COc1ccc([C@@H]2[C@@H](Oc3ccccc3)C(=O)N2c2cc(OC)c(OC)c(OC)c2)cc1Br (relative stereo),3.9%,31 µM,,
COc1cc(N2C(=O)[C@@H](Oc3ccccc3)[C@H]2c2ccc([S+](C)[O-])cc2)cc(OC)c1OC (relative stereo),1.7%,20 µM,,
COc1ccc([C@@H]2[C@H](Oc3ccccc3)C(=O)N2c2cc(OC)c(OC)c(OC)c2)c([N+](=O)[O-])c1O (relative stereo),12.7%,89 µM,,
